SMILES strings stand for the structures. Calls of active or inactive are those of the source. The rule behind the calls is not given here.

From ChEMBL document CHEMBL4373718, “Germacrane Sesquiterpenoids as a New Type of Anticardiac Fibrosis Agent Targeting Transforming Growth Factor β Type I Receptor” (J Med Chem, 2019) come the findings set out here.

Assay [1] has as its system Rattus norvegicus. As to the kind of experiment: Antifibrotic activity in abdominal aortic constriction Sprague-Dawley rat model of cardiac fibrosis assessed as ejection fraction at 10 mg/kg, ip administered once daily for 4 weeks measured post-last dose by echocardiography (reference value: 79.59 +/- 3.13%). It is filed as functional.
The test system of assay [2] is Rattus norvegicus. As to the kind of experiment: Antifibrotic activity in abdominal aortic constriction Sprague-Dawley rat model of cardiac fibrosis assessed as decrease in heart collagen level at 10 mg/kg, ip administered once daily for 4 weeks measured post-last dose by Masson's trichrome staining-based histological analysis. It is filed as functional, organism-based. The method, boiled down: (§1)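 Male SD rats (200–250 g, n = 8/group) had the suprarenal abdominal aorta tied with 4-0 silk around a 21-G probe, which was then removed; sham rats had surgery without constriction. Dosing was ip daily for 4 weeks in saline with 0.5% DMSO and 5% Kolliphor HS 15. Ventricle slices were formalin-fixed, paraffin-embedded and cut into 4 µm sections. FN and α-SMA were read by immunohistochemistry and collagen by Masson's trichrome.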

Assay [3] deals with Rattus norvegicus. As to the kind of experiment: Antifibrotic activity in abdominal aortic constriction Sprague-Dawley rat model of cardiac fibrosis assessed as fractional shortening at 10 mg/kg, ip administered once daily for 4 weeks measured post-last dose by echocardiography (reference value: 48.17 +/- 4.69%). It is filed as functional.
In assay [4] the target is T1, TGF-beta receptor type-1 (Rattus norvegicus) (UniProt P80204).
T1 sequence (whole entry): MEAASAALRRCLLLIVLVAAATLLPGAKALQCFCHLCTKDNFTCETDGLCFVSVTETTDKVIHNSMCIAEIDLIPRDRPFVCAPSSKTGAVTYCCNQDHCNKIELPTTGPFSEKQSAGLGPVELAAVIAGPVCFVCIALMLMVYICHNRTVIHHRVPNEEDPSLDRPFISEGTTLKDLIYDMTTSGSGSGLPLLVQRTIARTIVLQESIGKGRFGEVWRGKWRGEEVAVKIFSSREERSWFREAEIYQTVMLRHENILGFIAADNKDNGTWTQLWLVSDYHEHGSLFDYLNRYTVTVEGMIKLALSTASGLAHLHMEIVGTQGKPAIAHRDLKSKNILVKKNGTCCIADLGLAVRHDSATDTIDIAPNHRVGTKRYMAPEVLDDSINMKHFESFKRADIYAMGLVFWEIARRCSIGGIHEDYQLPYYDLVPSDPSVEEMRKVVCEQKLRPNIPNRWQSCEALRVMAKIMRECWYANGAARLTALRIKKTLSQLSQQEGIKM
As to the kind of experiment: Inhibition of TGFbeta1 receptor in TGFbeta1-stimulated Sprague-Dawley rat cardiac fibroblasts assessed as reduction in collagen 1 expression at 20 uM measured after 12 hrs by Western blot analysis. The method, boiled down: (§2)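 Primary adult male SD rat cardiac fibroblasts were used at passages 2–4, seeded at 3×10^5 per well. Cells were co-treated with compound and 10 ng/mL TGFβ1 for 12 h. Lysates (30 µg protein) were run on 10% SDS-PAGE, Western blotted for FN, α-SMA, collagen I and III, normalised to GAPDH and quantified by densitometry; N = 3 independent experiments.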

Assay [5] concerns Rattus norvegicus. As to the kind of experiment: Antifibrotic activity in abdominal aortic constriction Sprague-Dawley rat model of cardiac fibrosis assessed as decrease in heart alpha-SMA level at 10 mg/kg, ip administered once daily for 4 weeks measured post-last dose by immunohistochemical analysis. It is filed as functional, organism-based. In a few lines:
as §1

Assay [6] deals with T1, TGF-beta receptor type-1 (Rattus norvegicus). As to the kind of experiment: Inhibition of TGFbeta1 receptor in TGFbeta1-stimulated Sprague-Dawley rat cardiac fibroblasts assessed as reduction in collagen 3 expression at 20 uM measured after 12 hrs by Western blot analysis. In a few lines: as §2
(In general: A western blot detects proteins with antibodies after separation by electrophoresis.)

Assay [7] shares this target. As to the kind of experiment: Inhibition of TGFbeta1 receptor in TGFbeta1-stimulated Sprague-Dawley rat cardiac fibroblasts assessed as reduction in alpha-SMA expression at 20 uM measured after 12 hrs by Western blot analysis. The method, boiled down: as §2
Assay [8] shares this target. As to the kind of experiment: Inhibition of TGFbeta1 receptor in TGFbeta1-stimulated Sprague-Dawley rat cardiac fibroblasts assessed as reduction in fibronectin expression at 20 uM measured after 12 hrs by Western blot analysis. In a few lines: as §2
The subject of assay [9] is Rattus norvegicus. As to the kind of experiment: Antifibrotic activity in abdominal aortic constriction Sprague-Dawley rat model of cardiac fibrosis assessed as diastolic left ventricular anterior wall thickness at 10 mg/kg, ip administered once daily for 4 weeks measured post-last dose by echocardiography (reference value: 2.48 +/- 0.42 mm). It is filed as functional.

Assay [10] concerns Rattus norvegicus. As to the kind of experiment: Antifibrotic activity in abdominal aortic constriction Sprague-Dawley rat model of cardiac fibrosis assessed as diastolic left ventricular internal diameter at 10 mg/kg, ip administered once daily for 4 weeks measured post-last dose by echocardiography (reference value: 7.60 +/- 0.63 mm). It is filed as functional.
For assay [11], the system named is Rattus norvegicus. As to the kind of experiment: Antifibrotic activity in abdominal aortic constriction Sprague-Dawley rat model of cardiac fibrosis assessed as systolic left ventricular posterior wall thickness at 10 mg/kg, ip administered once daily for 4 weeks measured post-last dose by echocardiography (reference value: 3.62 +/- 0.26 mm). It is filed as functional.

In assay [12] the test system is Rattus norvegicus. As to the kind of experiment: Antifibrotic activity in abdominal aortic constriction Sprague-Dawley rat model of cardiac fibrosis assessed as systolic left ventricular internal diameter at 10 mg/kg, ip administered once daily for 4 weeks measured post-last dose by echocardiography (reference value: 3.99 +/- 0.41 mm). It is filed as functional.

In assay [13] the test system is Rattus norvegicus. As to the kind of experiment: Antifibrotic activity in abdominal aortic constriction Sprague-Dawley rat model of cardiac fibrosis assessed as systolic left ventricular anterior wall thickness at 10 mg/kg, ip administered once daily for 4 weeks measured post-last dose by echocardiography (reference value: 3.92 +/- 0.42 mm). It is filed as functional.

The subject of assay [14] is Rattus norvegicus. As to the kind of experiment: Antifibrotic activity in abdominal aortic constriction Sprague-Dawley rat model of cardiac fibrosis assessed as decrease in heart fibronectin level at 10 mg/kg, ip administered once daily for 4 weeks measured post-last dose by immunohistochemical analysis. It is filed as functional, organism-based. In a few lines:
as §1

Assay [15] has as its system Rattus norvegicus. As to the kind of experiment: Antifibrotic activity in abdominal aortic constriction Sprague-Dawley rat model of cardiac fibrosis assessed as diastolic left ventricular posterior wall thickness at 10 mg/kg, ip administered once daily for 4 weeks measured post-last dose by echocardiography (reference value: 2.33 +/- 0.31 mm). It is filed as functional.

In assay [16] the target is T1, TGF-beta receptor type-1 (Rattus norvegicus). As to the kind of experiment: Inhibition of TGFbeta1 receptor in TGFbeta1-stimulated Sprague-Dawley rat cardiac fibroblasts assessed as reduction in fibronectin expression at 50 uM measured after 12 hrs by Western blot analysis. In a few lines: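 Screen in primary rat cardiac fibroblasts: compounds at 50 µM or 10 µM given with 10 ng/mL TGFβ1 for 12 h. FN measured by Western blot with GAPDH loading control and densitometry. N=3 independent experiments.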

For assay [17] the target is unchanged. As to the kind of experiment: Inhibition of TGFbeta1 receptor in TGFbeta1-stimulated Sprague-Dawley rat cardiac fibroblasts assessed as reduction in fibronectin expression at 10 uM measured after 12 hrs by Western blot analysis relative to control. In a few lines: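 Primary rat cardiac fibroblasts (passages 2–4, 3×10^5 per well) treated with compound plus 10 ng/mL TGFβ1 for 12 h; tested at 2.5, 5 and 10 µM. Lysates run on 10% SDS-PAGE (30 µg protein), probed for FN, α-SMA and collagen I/III, and quantified by densitometry against GAPDH. N=3 independent experiments.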

Assay [18] has the same target. As to the kind of experiment: Inhibition of TGFbeta1 receptor in TGFbeta1-stimulated Sprague-Dawley rat cardiac fibroblasts assessed as reduction in fibronectin expression at 2 mM measured after 12 hrs by Western blot analysis.
Assay [19] has the same target. As to the kind of experiment: Inhibition of TGFbeta1 receptor in TGFbeta1-stimulated Sprague-Dawley rat cardiac fibroblasts assessed as reduction in collagen 1 expression at 2 mM measured after 12 hrs by Western blot analysis.
For assay [20] the target is unchanged. As to the kind of experiment: Inhibition of TGFbeta1 receptor in TGFbeta1-stimulated Sprague-Dawley rat cardiac fibroblasts assessed as reduction in collagen 3 expression at 2 mM measured after 12 hrs by Western blot analysis.
The target is the same in assay [21]. As to the kind of experiment: Inhibition of TGFbeta1 receptor in TGFbeta1-stimulated Sprague-Dawley rat cardiac fibroblasts assessed as reduction in alpha-SMA expression at 2 mM measured after 12 hrs by Western blot analysis.

In the case of `COC(=O)C1=C(C)NC(C)=C(C(=O)OC)C1c1ccccc1[N+](=O)[O-]` [NIFEDIPINE], the Activity with Rattus norvegicus [1] is recorded as 72.6%; with Rattus norvegicus [3] it was 42.79%; with Rattus norvegicus [9], 2.02 mm; in the assay on Rattus norvegicus [10], 8.32 mm; in the assay on Rattus norvegicus [11], 3.19 mm; in the assay on Rattus norvegicus [12], 4.69 mm. The Activity with Rattus norvegicus [13] is listed as 3.23 mm; with Rattus norvegicus [15], 1.97 mm. The outcome with Rattus norvegicus [2], in the assay on Rattus norvegicus [5] and with Rattus norvegicus [14] was Active. In addition, the inhibition entry in [4], in assay [6], in [7] and in assay [8] was “Active” each time.
In the case of `C=C(C)[C@@H]1C/C=C(\C)[C@H](OC(=O)c2ccc([N+](=O)[O-])cc2)CCC2=C[C@@H]1OC2=O`, in assay [16], the “fibronectin reduction (active/not active)” value was “Active”. For the same compound, the “fibronectin reduction verdict (active/not active)” value in assay [17] is “Active”.
In the case of `O=C1CCC[C@@H]2[C@H]3CCC[N+]4([O-])CCC[C@@H](CN12)[C@@H]34` (stereo partly specified), the inhibition entry in [18], in assay [19], in assay [20] and in assay [21] was “Active” each time.
Turning to `C=C(C)[C@@H]1C/C=C(C)/C(=N\OC(C)=O)CCC2=C[C@@H]1OC2=O`, in [16], the “fibronectin reduction (active/not active)” value is “inactive”. Further, in assay [17], the “fibronectin reduction verdict (active/not active)” value was “inactive”.
Consider `C=C(C)[C@@H]1C[C@@H](OCC)/C(C)=C/CCC2=C[C@@H]1OC2=O`, for which the “fibronectin reduction (active/not active)” value in assay [16] was “inactive”. The “fibronectin reduction verdict (active/not active)” value in [17] was “inactive”.
Take `C=C(C)[C@@H]1C[C@@H](N2CCCCC2)/C(C)=C/CCC2=C[C@@H]1OC2=O`: the “fibronectin reduction (active/not active)” value in assay [16] is “inactive”. Also, the “fibronectin reduction verdict (active/not active)” value in [17] was “inactive”.
`C=C(C)[C@@H]1C[C@@H](O)/C(C)=C/CCC2=C[C@@H]1OC2=O`: in assay [16], the “fibronectin reduction (active/not active)” value is “Active”. Also, the “fibronectin reduction verdict (active/not active)” value in assay [17] was “Active”.
Turning to `C=C(C)[C@@H]1C/C=C(\C)[C@H](Br)CCC2=C[C@@H]1OC2=O`, in [16], the “fibronectin reduction (active/not active)” value was “Active”. Moreover, the “fibronectin reduction verdict (active/not active)” value in assay [17] was “Active”.
